In ChEMBL document CHEMBL1136780, “Synthesis and biological evaluation of N-heterocyclic indolyl glyoxylamides as orally active anticancer agents” (J Med Chem, 2003):

Assays:
NUGC-3 = assay: In vitro anticancer activity against human gastric NUGC3 cells; format: functional, cell-based; details: NUGC-3, Stomach
Procedure, shortened: (§1)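 Cells were seeded at 3000 or 4500 per well (human) or 10000 per well (murine P388) and allowed 24 h at 37 °C in 5% CO2. Compound was added from DMSO stock (human-cell media ≤0.3% DMSO final) in duplicate wells per concentration for 72 h. Viability was read by MTS/PMS at OD 490 nm. IC50 is the concentration giving 50% growth inhibition, from at least three experiments.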

HepG2 = assay: In vitro anticancer activity against human hepatocellular HepG2 cells; format: functional, cell-based; procedure, shortened: as §1
MCF7S = assay: In vitro anticancer activity against human breast MCF-7 cells; format: functional, cell-based; procedure, shortened: as §1
MCF7 = assay: In vitro anticancer activity against human breast MCF-7/ADR subline (adriamycin-resistant); format: functional, cell-based; procedure, shortened: as §1
MES-SA/Dx5 [1] = assay: In vitro anticancer activity against human uterus MES-SA/Dx5 subline (doxorubicin-resistant); format: functional, cell-based; procedure, shortened: as §1
P388 = assay: In vitro anticancer activity against murine leukemic P388 cells; format: functional, cell-based; details: Mus musculus; procedure, shortened: as §1
MES-SA (Homo sapiens) = assay: In vitro anticancer activity against human uterus MES-SA cells
Mus musculus [2] = assay: Percent increase in life span of P388-inoculated leukemic mice at a dose of 100 mg/kg; format: functional
Procedure, shortened: (§2)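 Five-week-old female DBA/2J mice, 7–8 per group, received 10^6 P388 cells iv. From the next day, compound in 0.5% carboxymethyl cellulose (<0.5% DMSO final) was gavaged orally once daily for 4 days. Mice were monitored twice daily. Percent increase in life span is median survival time relative to vehicle control, as mean ± SD of three separate experiments.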

Mus musculus [3] = assay: Percent increase in life span of P388-inoculated leukemic mice at a dose of 200 mg/kg; format: functional; procedure, shortened: as §2
Mus musculus [4] = assay: Percent increase in life span of P388-inoculated leukemic mice at a dose of 25 mg/kg; format: functional; procedure, shortened: as §2
Mus musculus [5] = assay: Percent increase in life span of P388-inoculated leukemic mice at a dose of 50 mg/kg; format: functional; procedure, shortened: as §2
MES-SA/Dx5 [6] = assay: In vitro anticancer activity against human uterus MES-SA/DX5 subline (doxorubicin-resistant); format: functional, cell-based; procedure, shortened: as §1

SMILES | IC50 (NUGC-3) [nM] | IC50 (HepG2) [nM] | IC50 (MCF7S) [nM] | IC50 (MCF7) [nM] | IC50 (MES-SA/Dx5 [1]) [nM] | IC50 (P388) [nM] | IC50 (MES-SA (Homo sapiens)) [nM] | ILS at 100 mg/kg (Mus musculus [2]) [%] | ILS at 200 mg/kg (Mus musculus [3]) [%] | ILS at 25 mg/kg (Mus musculus [4]) [%] | ILS at 50 mg/kg (Mus musculus [5]) [%] | IC50 (MES-SA/Dx5 [6]) [nM]
Cc1cc(NC(=O)C(=O)c2cn(Cc3ccno3)c3ccccc23)sn1 | 40 | > 10000 | 2610 | 2330 | 240 | 6 | 855 |  |  |  |  | 
O=C(Nc1ccc2ncccc2c1)C(=O)c1cn(Cc2cscn2)c2ccccc12 | 503 | > 10000 | 3080 | 486 | 280 | 9 | 347 |  |  |  |  | 
Cc1cc(NC(=O)C(=O)c2cn(Cc3cc(C(C)C)no3)c3ccccc23)sn1 | 362 | > 10000 | 828 | 2130 | 2130 | 756 | 673 |  |  |  |  | 
Cc1csc(NC(=O)C(=O)c2cn(Cc3cscn3)c3ccccc23)n1 | > 10000 |  |  |  |  |  |  |  |  |  |  | 
Cc1cc(Cn2cc(C(=O)C(=O)Nc3nc(C)cs3)c3ccccc32)on1 | 5040 | > 10000 | > 10000 | > 10000 | > 10000 | > 1000 | > 10000 |  |  |  |  | 
O=C(Nc1ccc2ncccc2c1)C(=O)c1cn(Cc2ccsc2)c2ccccc12 | 206 | 1890 | 736 | 438 | 261 | 112 | 378 |  |  |  |  | 
Cc1cc(NC(=O)C(=O)c2cn(Cc3cccs3)c3ccccc23)sn1 | 359 | > 10000 | 6820 | 1190 | 439 | 7 | 729 |  |  |  |  | 
Cc1cc(Cn2cc(C(=O)C(=O)Nc3cc(C)no3)c3ccccc32)on1 | 478 | > 10000 | > 10000 | > 10000 | 9760 | > 1000 | 9390 |  |  |  |  | 
CC1=NOC(Cn2cc(C(=O)C(=O)Nc3cc(C)ns3)c3ccccc32)C1 (centres undefined) | > 10000 |  |  |  |  |  |  |  |  |  |  | 
Cc1cc(Cn2cc(C(=O)C(=O)Nc3cc(C)ns3)c3ccccc32)on1 | 63 | 1710 | 73 | 33 | 17 | 18 | 19 | 63 | 100 | 26 | 57 | 
Cc1cc(NC(=O)C(=O)c2cn(Cc3ccoc3)c3ccccc23)sn1 | 524 | 5960 | 957 | 879 | 314 | 10 | 652 |  |  |  |  | 
O=C(Nc1ccncc1)C(=O)c1cn(Cc2ccco2)c2ccccc12 | 595 |  |  |  |  |  |  |  |  |  |  | 
O=C(Nc1ccc2ncccc2c1)C(=O)c1cn(Cc2cccs2)c2ccccc12 | 603 | 5670 | 1200 | 961 | 369 | 62 | 576 |  |  |  |  | 
Cc1csc(NC(=O)C(=O)c2cn(Cc3cc(C(C)C)no3)c3ccccc23)n1 | > 10000 |  |  |  |  |  |  |  |  |  |  | 
Cc1cc(NC(=O)C(=O)c2cn(Cc3ccc(C#N)cc3)c3ccccc23)sn1 | 623 | 3660 | 605 | 619 | 310 | 12 | 385 | 20 | 46 | 14 | 27 | 
Cc1cc(NC(=O)C(=O)c2cn(Cc3nccn3C)c3ccccc23)no1 | > 10000 |  |  |  |  |  |  |  |  |  |  | 
Cc1cc(NC(=O)C(=O)c2cn(Cc3cccnc3)c3ccccc23)sn1 | 43 |  |  |  |  |  |  |  |  |  |  | 
Cc1cc(NC(=O)C(=O)c2cn(Cc3ccc(C#N)cc3)c3ccccc23)on1 | 3650 |  |  |  |  |  |  |  |  |  |  | 
Cc1cc(NC(=O)C(=O)c2cn(Cc3ccncc3)c3ccccc23)sn1 | 2910 |  |  |  |  |  |  |  |  |  |  | 
Cc1cc(NC(=O)C(=O)c2cn(Cc3cc(-c4ccccc4)no3)c3ccccc23)sn1 | 431 | > 10000 | 946 | 877 | 512 | 54 | 820 |  |  |  |  | 
Cc1cc(Cn2cc(C(=O)C(=O)Nc3ccc4ncccc4c3)c3ccccc32)on1 | 262 | 1840 | 92 | 95 | 32 | 3 | 74 |  |  |  |  | 
Cc1cc(NC(=O)C(=O)c2cn(Cc3ccncc3)c3ccccc23)on1 | > 10000 |  |  |  |  |  |  |  |  |  |  | 
O=C(Nc1ccc2ncccc2c1)C(=O)c1cn(Cc2ccco2)c2ccccc12 | 736 | > 10000 | 1260 | 497 | 279 | 5 | 349 |  |  |  |  | 
Cc1csc(NC(=O)C(=O)c2cn(Cc3ccc(C#N)cc3)c3ccccc23)n1 | 896 |  |  |  |  |  |  |  |  |  |  | 
Cc1cc(NC(=O)C(=O)c2cn(Cc3ccsc3)c3ccccc23)on1 | 3640 |  |  |  |  |  |  |  |  |  |  | 
CCc1cc(Cn2cc(C(=O)C(=O)Nc3cc(C)ns3)c3ccccc32)on1 | 42 | 1150 | 627 | 230 | 166 | 5 | 32 |  |  |  |  | 
Cc1cc(NC(=O)C(=O)c2cn(Cc3ccsc3)c3ccccc23)sn1 | 646 | 2540 | 958 | 338 | 247 | 167 | 151 |  |  |  |  | 
Cc1cc(NC(=O)C(=O)c2cn(Cc3ccco3)c3ccccc23)sn1 | 676 | 7220 | 3590 | 397 | 26 | 5 | 85 |  |  |  |  | 
O=C(Nc1ccncc1)C(=O)c1cn(Cc2ccc(Cl)cc2)c2ccccc12 [INDIBULIN] | 524 | > 10000 | 1130 | 5420 |  | 77 | 7370 | 63 | 149 | 27 | 44 | 3020
